Assay results as given in the RNAGym collection of RNA variant scans (doi:10.1126/science.aae0568).
Variants at the floor of the assay were thinned out.

B1: tRNA (parent)
chain: GUUCCGUUGGCGUAAUGGUAACGCGUCUCCCUCCUAAGGAGAAGACUGCGGGUUCGAGUCCCGUACGGAACG

Variants of: B1
Test: yeast fitness relative to wild type (ratio to wild type); higher = fitter; tRNA-Arg(CCU), competitive growth, 37 C, YPD
Summary of the method: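 Amplicons of the tRNA-Arg(CCU) gene were sequenced, 100-nucleotide paired-end, from the start population and from each end population of a pooled yeast competition. The competition, in six parallel replicates, lasted 24 hours in YPD at 37°C. Fitness relative to wild type was calculated from changes in genotype frequencies. Genotypes had to have ≥ 100 starting reads, and estimates < 0.5 were set to 0.5.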

Variant	yeast fitness
U7C G51C A57G	≤ 0.5
A14C C27G U28G	≤ 0.5
C5U U54G	0.647
C11U U19A G41A A65U	≤ 0.5
G9C U13C A43U	0.618
U19C G67U A69G	0.751
C5A A15U A21U	0.56
U2C C24G U26G C34A A36C	≤ 0.5
G25A C29U C31U	0.57
A21C C27A A45U U47G	≤ 0.5
C5U A20U G67A A70G	0.933
G25C U26G C46G A70U	0.62
C33U A42G U59G	0.504
U19C C55U C61G	0.596
C49A G50A	0.672
A20C C33U G41A	≤ 0.5
U13A A20U C27U A42G U54C	≤ 0.5
A43U C61G C62A	0.581
C5U A20C U26G C30U C49U C66G	≤ 0.5
C33A U54G	0.518
C4U G9A C22G C24U A42U U64A G67A	0.572
C24A C31G C34U G68A	≤ 0.5
U54C C66A	0.595
A20C C62G	0.618

Variant	yeast fitness
G25C A43U C61G G67C	≤ 0.5
U3C A40G C46A U53C	0.663
G25A G50A A69C	0.676
C5U C11G C29G	0.733
A14U A20C C31G C66A	≤ 0.5
C22G C29G G51A	0.536
G9A C34G C55U G63A	≤ 0.5
C11U C34G A40C A43G G51C	≤ 0.5
C5U A21U C30G C62U	0.57
C11A U28G G44C	0.602
A20C A21U G41A	≤ 0.5
G10A A14G A70C	0.535
C30U U47C	0.835
G6C C11A C22U U47C C66A	≤ 0.5
G6C U8C G56A	0.672
A40C A43U	0.986
G17C U59G	0.674
U47C C49U	0.987
C5G C11U A70C	≤ 0.5
C24U A36G C61A	≤ 0.5
A40U A43C U53C G68A	≤ 0.5
C24A C29G C60U	≤ 0.5
C5U A37U G56C	0.686
U7C G12C A20C	0.632

Variant	yeast fitness
U3C C30U C33G	≤ 0.5
A14U U26C A42U C49U	0.536
C60U	0.779
C30U U47C A65G	≤ 0.5
U3C U13C U16A C61A U64C	0.582
C5G U8C A14C C29A C31G U54A	≤ 0.5
A45C C49U C55U	0.596
A14C A21C C24U A36U A43U A65C C66U	≤ 0.5
U2G A45G A65C	≤ 0.5
A14G C24U A45C G51U U59C	≤ 0.5
A15G U35G A45U	≤ 0.5
G9A C22U A37G	≤ 0.5
U26C U28C A70G	0.73
U8C A40U	0.903
C24G A43G U47A	≤ 0.5
C22A U28G U35A	0.571
C11G C24U A69C	≤ 0.5
U2G G17A C33G G39C C55U	≤ 0.5
G23C C27U C30U	0.53
U7A A14U G68A	≤ 0.5
G10A A15C C34A G56A	≤ 0.5
C4A A14G G18A G25C	≤ 0.5
G38C A45C	0.58
C22A C30A U54C C55G	≤ 0.5

Variant	yeast fitness
U13G A14G G17A G39C	0.758
C4G C24G U26G G39C C49G A65G	≤ 0.5
U7C G12A C24U C49A	≤ 0.5
U8A A37G A42U U54C	≤ 0.5
A20G C49U C66U A70C	≤ 0.5
G6A G17C U35A G39A C55G C60U G67C	≤ 0.5
G39A G63C	0.728
A20G A36U C61U	0.571
A21G A45G C46G	0.802
G6C G10C C11U G23A C24G C46G	≤ 0.5
C5U G44C U47C	0.807
U13A A45C G48A	1.26
G12A C31G G48C C66G	≤ 0.5
G12A C30A A70U	0.759
C4U C5U A36U	0.625
A21C C34U C49U A69U	0.53
C11G C27U A37U G44A C62A	0.511
U2G C4U	0.971
G56A C62U	0.967
C34U G50A	0.67
U7A G9C G10A C30U C34G G68C	≤ 0.5
C11G C55U C61A	0.546
U16A C46A A69U	0.715
G41C C62U	0.802

Variant	yeast fitness
C22A C29G C34G A42C C62G	≤ 0.5
C5G U32C G38C	0.534
U7G A43G C60U C62U A70C	≤ 0.5
A15G G39C C62U G63C	≤ 0.5
A15G G25A C60U G68C	0.561
G18C C30G U32C U53A	≤ 0.5
G9C A42G G52A	≤ 0.5
G25C C55A	0.68
A14G C29U C31U C33U	0.543
C11G G17A C30G C61G	≤ 0.5
U28G A40U A69C	0.629
U19C C24G A37U U47A	0.524
A15G U32A G38A	0.525
U2C A65U G67A	0.698
C11U C22U G48C U54G C55U	≤ 0.5
C5A C31A C46A G50C	≤ 0.5
G10C A36C G48A	≤ 0.5
G6C G58C C61A	0.528
G10A A15C	0.613
C5G G17A A40C	0.651
A21U C27U A37U C60G	≤ 0.5
C29U G44A A57G	0.623
A15G C29A C61A C66G	0.535
U13A U32G A45G A70G	≤ 0.5

Variant	yeast fitness
U13A G48C	1.1
G44A A45C C49G A69C	0.698
A36U G67A	0.63
C5U C33A G39C G51C C62U A69C	0.543
A14U A40G	0.707
U3A G10C A36U A40C C60G A70G	≤ 0.5
C11U U47C	1.04
U3C U7A A20G C31U A57C G67C	≤ 0.5
C5U G9A A20G	0.663
C5U A14U	0.718
U13G U16G C31G C49U	≤ 0.5
C33U G48C	0.778
A14C U16G	0.609
G10A C31G G44A G56C	≤ 0.5
C5A C33U U53C	≤ 0.5
A45U C55U A69G	≤ 0.5
A37C U47C	0.81
U3C C30U C46A U54A A57G	≤ 0.5
A20C A21G C24U	0.647
U8A C55U	≤ 0.5
A15G G25A C61U A70U	≤ 0.5
G10U C27G G39A G67A	≤ 0.5
U54G A65G G68U A70C	≤ 0.5
G17C A40G A42U C62U	≤ 0.5

Variant	yeast fitness
A43C C46A G48C	0.851
U13A C27G A42U A69U	0.687
A36G A40C A42G	0.768
C30U A43C G58A	0.99
A36G A57C	0.645
C33G C34G U35A G44A	≤ 0.5
C4U A21C A42G	≤ 0.5
A15U C31A A70G	≤ 0.5
C11G G25A U35C A36U	≤ 0.5
G10C G44C G51C	≤ 0.5
G12A U47C A69U	0.757
U2A G58A	0.838
U2C U19C	0.897
G17C C27U	0.617
C29G A40U C55A G67C	≤ 0.5
U2A U13A C29U U35A C60U	≤ 0.5
C31U U53C C62G	0.625
C5U U7A C30A G56C C66G	≤ 0.5
G17A C31U U35C C62G	≤ 0.5
U53A	0.653
C22G G51A A70U	0.665
U32C C61U G68A	0.586
G10A G12C C31U U53C A70C	≤ 0.5
